From ChEMBL document CHEMBL3272331, “Diacridines, bifunctional intercalators. Chemistry and antitumor activity” (J Med Chem, 1978)
pIC50: −log10 of the molar value.

Assays:
P388 [1] = test: Growth inhibition of mouse P388 cells by in vitro assay; type: functional, cell-based; conditions: read-out: I50
Outline: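 P-388 murine leukemia cells kept in suspension culture were incubated with a range of diacridine concentrations. The concentration that reduced the rate of cell growth by 50% was taken as the I50.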

P388 [2] = test: Antitumor activity against mouse P388 cells allografted in BDF/1 mouse assessed as increase in life span at optimal dose consecutively administered on day 1 to day 9 post challenge relative to control; type: functional
Outline: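 P-388 tumour passaged as ascites in DBA/2 mice; 1×10^6 ascites cells given ip to BDF/1 mice on day 0. Drug given daily for 9 consecutive days from day 1 to groups of six mice at 20, 10, 5, 2.5, 1.25 and 0.625 mg/kg/day. Day of death recorded; % ILS calculated from treated vs control life spans; dose giving optimal % ILS reported.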

Mus musculus = test: Toxicity in mouse P388 cells allografted BDF/1 mouse consecutively administered on day 1 to day 9 post challenge measured on day 5; type: organism-based

SMILES | pIC50 (P388 [1]) | ILS (P388 [2]) [%] | LD10 (Mus musculus) [mg/kg/day]
COc1ccc2c(NCCCCCCNc3c4ccccc4nc4cc(OC)ccc34)c3ccccc3nc2c1 | 6.62 | 71 | 9.5
c1ccc2c(NCCCCCCCNc3c4ccccc4nc4ccccc34)c3ccccc3nc2c1 | 6.49 | 67 | 12.5
c1ccc2c(NCCCCCNc3c4ccccc4nc4ccccc34)c3ccccc3nc2c1 |  | 36 | 12.5
c1ccc2c(NCCCCCCCCCCCCNc3c4ccccc4nc4ccccc34)c3ccccc3nc2c1 | 6.49 | 10 | 6.5
CCc1cccc2c(NCCNc3c4ccccc4nc4c(CC)cccc34)c3ccccc3nc12 |  | 20 | 16
CCc1cccc2c(NCCCCNc3c4ccccc4nc4c(CC)cccc34)c3ccccc3nc12 |  | 10 | 7.4
Cl.Nc1ccc2c(NCCCCCCNc3c4ccccc4nc4cc(N)ccc34)c3ccccc3nc2c1 | 6.68 | 47 | > 20
CCc1cccc2c(NCCCCCCNc3c4ccccc4nc4c(CC)cccc34)c3ccccc3nc12 | 6.64 | 43 | 16
O=[N+]([O-])c1ccc2c(NCCCCCCNc3c4ccccc4nc4cc([N+](=O)[O-])ccc34)c3ccccc3nc2c1 | 6.32 | 37 | > 20
COc1ccc2nc3ccccc3c(NCCCCCCNc3c4ccccc4nc4ccc(OC)cc34)c2c1 | 6.49 | 25 | 8.6
CCCOc1ccc2c(NCCCCCCNc3c4ccccc4nc4cc(OCCC)ccc34)c3ccccc3nc2c1 | 6.49 | 37 | 6.8
COc1cccc2c(NCCCCCCNc3c4ccccc4nc4c(OC)cccc34)c3ccccc3nc12 | 6.72 | 62 | 12.5
CCCCOc1cccc2c(NCCCCCCNc3c4ccccc4nc4c(OCCCC)cccc34)c3ccccc3nc12 | 6.44 | 7 | 6.5
CCc1cccc2c(NCCCCCCCCNc3c4ccccc4nc4c(CC)cccc34)c3ccccc3nc12 | 6.64 | 42 | 12
COc1ccc2nc3ccccc3c(NCCCCCCCCNc3c4ccccc4nc4ccc(OC)cc34)c2c1 | 6.72 | 30 | 6
COc1ccc2c(NCCCCCCCCNc3c4ccccc4nc4cc(OC)ccc34)c3ccccc3nc2c1 |  | 84 | 10.5
COc1cccc2c(NCCCCCCCCNc3c4ccccc4nc4c(OC)cccc34)c3ccccc3nc12 | 6.54 | 89 | 13.5
COc1ccc2c(NCCCCCCCCNc3c4ccc(OC)cc4nc4c(OC)cccc34)c3cccc(OC)c3nc2c1 | 6.38 | 66 | 13
COc1ccc2c(NCCCCCCCCNc3c4ccc(OC)cc4nc4ccc(Cl)cc34)c3cc(Cl)ccc3nc2c1 | 6.80 | 18 | 7
COc1ccc2c(NCCCCCCCCNc3c4ccc(Cl)cc4nc4cc(OC)ccc34)c3ccc(Cl)cc3nc2c1.Cl |  | 17 | > 20
CCOc1cccc2c(NCCCCCCCCNc3c4ccccc4nc4c(OCC)cccc34)c3ccccc3nc12 |  | 76 | 13.5
CCCOc1ccc2c(NCCCCCCCCNc3c4ccccc4nc4cc(OCCC)ccc34)c3ccccc3nc2c1 | 6.68 | 63 | 5.5
Cl.Nc1ccc2c(NCCCCCCCCNc3c4ccccc4nc4cc(N)ccc34)c3ccccc3nc2c1 |  | 58 | > 20
O=[N+]([O-])c1ccc2c(NCCCCCCCCNc3c4ccccc4nc4cc([N+](=O)[O-])ccc34)c3ccccc3nc2c1 | 6.48 | 45 | > 20
COc1ccc2c(NCCCCCCCCNc3c4ccc(OC)cc4nc4cc([N+](=O)[O-])ccc34)c3ccc([N+](=O)[O-])cc3nc2c1 |  | 21 | > 20

SMILES | pIC50 (P388 [1]) | ILS (P388 [2]) [%] | LD10 (Mus musculus) [mg/kg/day]
Clc1ccc2c(NCCCCCCCCNc3c4ccccc4nc4cc(Cl)ccc34)c3ccccc3nc2c1 | 6.64 | 29 | > 20
Brc1ccc2c(NCCCCCCCCNc3c4ccccc4nc4cc(Br)ccc34)c3ccccc3nc2c1 | 6.68 | 9 | > 20
CSc1ccc2c(NCCCCCCCCNc3c4ccccc4nc4cc(SC)ccc34)c3ccccc3nc2c1.Cl | 6.43 | 27 | 8
CSc1cccc2c(NCCCCCCCCNc3c4ccccc4nc4c(SC)cccc34)c3ccccc3nc12 | 6.07 | 13 | > 20
CCCCOc1cccc2c(NCCCCCCCCNc3c4ccccc4nc4c(OCCCC)cccc34)c3ccccc3nc12 | 6.72 | 7 | 7.6
CCc1cccc2c(NCCCCCCCCCCNc3c4ccccc4nc4c(CC)cccc34)c3ccccc3nc12 | 6.82 | 33 | 13
c1ccc2c(NCCCCCCCCCCNc3c4ccccc4nc4ncccc34)c3cccnc3nc2c1 |  | 22 | 
c1ccc2c(NCCCCCCCCCCCCNc3c4ccccc4nc4ncccc34)c3cccnc3nc2c1 |  | 10 | 
COc1ccc2c(NCCNc3c4ccccc4nc4cc(OC)ccc34)c3ccccc3nc2c1.Cl |  | 0 | 7.2
CCCCOc1cccc2c(NCCNc3c4ccccc4nc4c(OCCCC)cccc34)c3ccccc3nc12 |  | 9 | 12.5
COc1ccc2c(NCCCCNc3c4ccccc4nc4cc(OC)ccc34)c3ccccc3nc2c1.Cl |  | 10 | > 20
CCCOc1cccc2c(NCCCCNc3c4ccccc4nc4c(OCCC)cccc34)c3ccccc3nc12.Cl |  | 9 | 9.8
Cl.Nc1ccc2nc3ccccc3c(NCCCCCCCCNc3c4ccccc4nc4ccc(N)cc34)c2c1 |  | 60 | > 20
Cc1ccc2c(NCCCCCCCCNc3c4ccccc4nc4cc(C)ccc34)c3ccccc3nc2c1.Cl |  | 59 | 7.3
Cc1ccc2c(NCCCCCCCCNc3c4ccccc4nc4c(C)c(C)ccc34)c3ccccc3nc2c1C.Cl |  | 60 | 8
COc1ccc(C)c2c(NCCCCCCCCNc3c4ccccc4nc4c(OC)ccc(C)c34)c3ccccc3nc12.Cl |  | 20 | 12.5
COc1cccc2c(NCCCCCCCCNc3c4ccc([N+](=O)[O-])cc4nc4c(OC)cccc34)c3ccc([N+](=O)[O-])cc3nc12.Cl |  | 86 | > 20
COc1ccc2c(NCCCCCCCCCCNc3c4ccccc4nc4cc(OC)ccc34)c3ccccc3nc2c1.Cl |  | 55 | 8
COc1ccc2nc3cc(Cl)ccc3c(NCCCCCCCCNc3c4ccc(Cl)cc4nc4ccc(OC)cc34)c2c1 |  | 9 | > 20
c1ccc2c(NCCCCCCNc3c4ccccc4nc4ccccc34)c3ccccc3nc2c1 | 6.42 | 54 | 9
c1ccc2c(NCCCCNc3c4ccccc4nc4ccccc34)c3ccccc3nc2c1 | 5.57 | 13 | 11
c1ccc2c(NCCCCCCCCCCNc3c4ccccc4nc4ccccc34)c3ccccc3nc2c1 | 6.42 | 33 | 7
c1ccc2c(NCCCCCCCCNc3c4ccccc4nc4ccccc34)c3ccccc3nc2c1 | 6.49 | 60 | 13.5
c1ccc2c(NCCNc3c4ccccc4nc4ccccc34)c3ccccc3nc2c1 | 5.85 | 7 | 4.3
